# MMP13 inh = blocks human MMP13 activity; P45452; MMP-13 fTHP FRET cleavage, Mca fluorescence; inhibition, % at 4 µM; 0.07% of 65,000 active;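 active means inhibition above the mean of compound-free control plate wells plus 3 SD, cut at about 14% in these data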;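 further: 0% = DMSO wells and 100% = wells with reference MMP-13 inhibitor after basal subtraction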
# Candida biofilm = kills Candida albicans biofilms; 0.14% of 85,000 active; C. albicans biofilm + clotrimazole, Alamar Blue; inhibition, % at 6 µM; AID 834;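 active means inhibition above 20%; inactive means inhibition below 20%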;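 further: preformed 24 hr biofilms exposed to compound for 48 hr; 0% = biofilm without compound and 100% = blank killed by clotrimazole plus chlorhexidine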
# DAT uptake mod = modulates human dopamine transporter uptake under cocaine; LLC-PK1 hDAT cells, [14C]-dopamine uptake with cocaine IC80; actives deviate in either direction; Q01959; B-score at 10 µM; 1.3% of 110,000 active;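 active means Z score or B-score, a plate-position-corrected score, falls beyond the plate's 99.7% confidence bounds, in either direction; inactive means both scores lie inside the 99.7% bounds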;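 further: scored against the spread of the other compound wells on the same plate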
# AP ELISA ortho = alternative pathway complement inhibition, orthogonal assay; Human serum alternative complement pathway, LPS-coated ELISA, C3 deposition; tested in compound mixtures; inhibition, % at 5 µM; 0.08% of 62,000 active; AID 1235;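 active means inhibition above 30% in each of the two pooled mixtures holding the compound, so the lower value exceeds 30%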;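 further: 0% = serum in Mg-EGTA without compound and 100% = EDTA serum blank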
#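 Test system – human serum alternative complement pathway, C3 deposition on LPS-coated wells · Buffer or medium – diluted human serum in Mg2+-EGTA GVB++ · Compound dosing – 5 µM each compound, pools of ten, 50 µM per pool · Schedule – 1 h serum-compound exposure at 37 °C · Measured by – Anti-C3 ELISA, OD 450 nm · Read-out basis – percent inhibition of C3 deposition onto LPS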
# D1 mod = D1 dopamine receptor (human) allosteric modulation; HEK293 D1, CRE-luciferase, dopamine EC30 potentiation; actives deviate in either direction; B-score at 10 µM; 5.9% of 58,000 active; AID 641;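 active means luminescence count or its row- and column-corrected plate score outside the 99.7% band of the plate's sample wells, on either side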
# Target sequence (P21728 whole entry, looked up): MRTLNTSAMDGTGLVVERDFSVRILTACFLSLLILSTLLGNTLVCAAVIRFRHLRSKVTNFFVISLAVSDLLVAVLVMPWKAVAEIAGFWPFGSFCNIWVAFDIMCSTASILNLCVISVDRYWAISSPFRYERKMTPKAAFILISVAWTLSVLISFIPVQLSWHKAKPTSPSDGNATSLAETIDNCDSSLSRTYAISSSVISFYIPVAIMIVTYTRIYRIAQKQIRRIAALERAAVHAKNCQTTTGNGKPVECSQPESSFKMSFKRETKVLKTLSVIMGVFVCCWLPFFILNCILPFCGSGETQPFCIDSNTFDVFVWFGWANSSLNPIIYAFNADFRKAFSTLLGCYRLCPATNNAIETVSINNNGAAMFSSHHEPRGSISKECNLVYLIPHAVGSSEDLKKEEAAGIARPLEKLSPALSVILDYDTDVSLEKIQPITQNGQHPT
# * marks the source's active call; other numbers are inactive results; . = not tested or not shown. The full list was thinned out, with hits kept by preference.
SMILES,MMP13 inh,Candida biofilm,DAT uptake mod,AP ELISA ortho,D1 mod
CC(=O)Nc1ccccc1-c1nc2ccccc2nc1OCC(=O)c1ccc2ccccc2c1,.,.,-0.69,.,.
COCCn1c(=O)[nH]c2cc(C(=O)NCCN3CCN(c4cccc(Cl)c4)CC3)ccc2c1=O,-5,.,0.54,3,-3.5*
CC(=O)c1cc2c(cc1NS(=O)(=O)c1ccc(C)cc1)OCO2,.,7,0.24,.,.
COc1cccc(C(=O)Nc2ccc3nc(N4CCN(c5ncccn5)CC4)cc(C)c3c2)c1OC,-10,.,-6.9*,3,1.4
Fc1ccc2c(Cl)c(-c3nnc(-c4cccs4)o3)sc2c1,-4,4,-0.092,3,-6.4*
CC(C)CC(=O)Nc1cc2nn(-c3ccccc3)nc2cc1Cl,.,53*,0.0057,.,.
COC(=O)[C@H]1[C@@H](C)N(Cc2ccccc2)C(=O)N[C@H]1c1ccccc1,.,.,-0.13,.,.
CCOC(=O)c1c(NC(=O)CSc2nnc(-c3ccco3)o2)sc(C(C)=O)c1C,3,7,0.029,-12,2.9
COc1ccccc1-n1c(N)c(C(=O)NCC2CCCO2)c2nc3ccccc3nc21 (stereo unspecified),-289,8,4.2*,21,.
Cc1ccc(S(=O)(=O)n2nc(-c3ccco3)nc2SCc2ccccc2)cc1,5,.,-1.5,.,0.0023
COc1ccc(-n2cnc3c(cnn3CCC#N)c2=N)cc1,-3,3,-0.54,10,.
CC[C@H]1CC2CN3CCc4c([nH]c5c([C@H]6C[C@H]7[C@H](CC)CN(C)[C@@H](Cc8c6[nH]c6ccccc86)[C@H]7C(=O)OC)c(OC)ccc45)C(C(=O)OC)(C2)C13,.,.,-0.76,.,.
CC(=O)Oc1cccc(N2C(=O)C3C4C=CC(C4=C(C)C)C3C2=O)c1 (stereo unspecified),2,3,-9*,14,0.59
CCOC(=O)NC(=O)CSc1nc(C)cc(C(F)(F)F)c1C#N,-2,8,1.3,33*,-0.16
O=C1C=C(c2ccc(Cl)cc2)OC2(CCCC2)O1,.,-3,-2.6*,.,.
O=C(Nc1ccc(Nc2ccccc2)cc1)c1ccc(Br)o1,-4,6,.,6,-0.94
COc1ccc(OCC(=O)N2CCN(c3nnc(-c4ccccc4)c4ccccc34)CC2)cc1,0,8,3*,11,-0.81
CSc1nc2ccccc2n1CC(=O)Nc1cc(C(F)(F)F)ccc1N1CCOCC1,.,6,0.092,.,.
N#CC1=C(Nc2ccccc2)SC=C(c2ccc(Br)cc2)N=C1N1CCOCC1,.,.,-6.2*,.,.
CCn1nnc(-c2ccccc2NS(=O)(=O)c2ccc(S(=O)(=O)N(C)C3CCCCC3)cc2)n1,.,-1,0.32,.,.
O=C(NCc1ccco1)c1cc(-c2ccccc2)nn1CC1CC(c2cccnc2)=NO1 (stereo unspecified),.,.,2.1*,.,.
CC(C)CC(COCc1cccc(Cl)c1)N1CCN(C(=O)c2ccc(C(F)(F)F)cc2)CCC1=O (stereo unspecified),.,.,-0.13,.,.
CCOC(=O)c1c(-c2ccco2)csc1NC(=O)CSc1nnc(N)s1,.,5,0.23,.,.
CC(=O)N(C)C1=C(N2CCOCC2)C(=O)c2ccccc2C1=O,.,.,-4.3*,.,.
CCCCOCCCNC(=O)/C=C/c1ccccc1Cl,.,.,-0.62,.,.
SMILES,MMP13 inh,Candida biofilm,DAT uptake mod,AP ELISA ortho,D1 mod
Cn1nc(-c2ccc(Cl)cc2)nc2c(=O)n(C)c(=O)nc1-2,.,12,-4.4*,.,.
CC(Nc1nc(-c2ccc(F)cc2)cs1)c1nc2cc(Cl)c(Cl)cc2n1CCCO (stereo unspecified),.,.,-0.42,.,.
C#CCOC(=O)CCCNc1ccc([N+](=O)[O-])cc1[N+](=O)[O-],.,.,-0.26,.,.
CC(=O)Nc1ccc(S(=O)(=O)N2CCc3ccccc3C2)cc1,.,2,-8.8*,.,.
O=C(CSc1cn(CCNC(=O)c2cccs2)c2ccccc12)NCC1CCCO1 (stereo unspecified),4,33*,-0.48,18,.
CCOC(=O)C1CCN(CC(=O)Nc2c(C(=O)OC)[nH]c3ccccc23)CC1,-10,6,-8.2*,6,-0.66
CCc1ccc(N/C(SC)=C(/C#N)C(N)=O)cc1,6,-1,-0.31,7,0.42
Cc1onc(-c2c(Cl)cccc2Cl)c1C(=O)N1CCc2ccccc21,1,3,-2,1,-4.8*
CCOC(=O)/C(C#N)=C/C1=C(N2CCCC2)CC(C)(CC)OC1 (stereo unspecified),.,6,-0.97,.,.
CC(C)COc1ccc(CSCCNC(=S)Nc2ccccc2)cc1,.,.,0.9,.,.
Cc1cc(NC(=O)c2ccc3c(c2)OCO3)no1,7,11,-0.85,0,-2.1
COC(=O)c1[nH]c2ccc(Br)cc2c1NC(=O)CN1CCN(C2CCCCC2)CC1,-6,4,2.9*,22,0.11
COc1cc(O)c(C(CCN2CCCC(C)C2)c2ccc(N(C)C)cc2)c(OC)c1 (stereo unspecified),.,.,2.2*,.,.
O=C(Nc1ccc(N2CCCC2)cc1)c1cccc(F)c1,2,-1,0.52,1,-4.9*
O=C(c1cccc(N2C(=O)C3CC=CCC3C2=O)c1)N1CCCCCC1 (stereo unspecified),1,0,-8.8*,16,0.2
Cn1c(=O)[nH]c(=O)c2c1nc(N1CCCCCC1)n2CC(N)=O,.,2,-0.0016,.,.
Cc1nc2cc(-c3ccc(Cl)cc3)nn2c(C)c1CCC(=O)NCc1ccco1,.,6,-0.013,.,.
COCCNc1nc(-c2cc(C(=O)Nc3ccccc3)on2)cc(C(C)C)n1,.,.,1.4,.,.
CCN1CCN(C(=O)c2cnn3c(C(F)F)cc(-c4ccc(C)cc4)nc23)CC1,-12,3,-0.014,12,.
COc1ccccc1NC(=S)N1CCC(c2nc3cc(C)c(C)cc3[nH]2)CC1,.,.,-2.3*,.,.
CCn1cnc2c1c(=O)n(CC(=O)Nc1cc(C)on1)c(=O)n2Cc1ccccc1,-6,7,0.73,22,0.81
Cc1ccc(N2C(=O)c3ccccc3C2=O)cc1C,.,0,-1.3,-14,-0.19
COC(=O)C1=C(C(=O)OC)[C@@H]2Nc3ccccc3[C@@]23C[C@@H](C(=O)OC)N(C(=O)CC(C)C)C3=N1,.,.,-0.2,.,.
Cc1ccc(-n2c(SCC(=O)Nc3cc(C)on3)nc3c(c2=O)SC(C)C3)cc1 (stereo unspecified),6,-1,-0.32,8,2.3
CCOC(=O)c1sc(NC(C)=O)c(C(=O)OCC)c1C,4,0,0.77,-4,.
SMILES,MMP13 inh,Candida biofilm,DAT uptake mod,AP ELISA ortho,D1 mod
COc1cccc(NS(=O)(=O)c2cc(C)sc2C)c1,-1,7,2.6*,3,-0.35
CCOC(=O)c1sc(-c2ccc(Br)cc2)cc1N,.,7,0.096,.,.
COc1ccc(-c2cc(-c3ccccc3)nc(N3CCCC3)n2)cc1OC,-49,4,0.032,-11,-8.7*
COc1ccc(C(=O)Nc2ccc(C)cn2)c(OC)c1,4,-2,-0.11,6,-9.5*
CCOC(=O)/C(C(=O)Nc1ccccc1Cl)=C1/NC(C)(C)Cc2ccccc21,.,.,2.8*,.,.
CCN(CC)c1ccc(NC(=O)c2ccco2)cc1,8,6,0.099,1,-3*
